How the values were obtained:
[1] = test system: HT-29; assay: In vitro cytotoxic potency against HT-29 (human colon adenocarcinoma) cell line.; assay type: functional, cell-based
[2] = test system: Calf thymus DNA; assay: CT-DNA binding required to produce a 50% drop in fluorescence of DNA-bound ethidium.; assay type: nucleic-acid assay; settings: Bos taurus
Summary of the method: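 Ethidium displacement from calf thymus DNA in 10 mM Na2HPO4, 10 mM NaH2PO4, 1 mM EDTA, pH 7.0, containing 1.26 μM ethidium bromide and 1 μM CT-DNA. Drug added serially from ~5 mM DMSO stock; 20 °C; fluorescence excitation 546 nm, emission 595 nm. C50 = drug concentration lowering DNA-bound ethidium fluorescence by 50%, mean of three determinations.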

[3] = test system: OVCAR-4; assay: Percent growth of NCI cell line, ovarian: OVCAR-4 exposed for 48 hr at 10e-6 concentration; assay type: functional, Homo sapiens
Summary of the method: (§1)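 NCI panel cell lines exposed 48 h to 10^-8, 10^-6 and 10^-4 M drug; read-out is percent growth at each concentration.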

[4] = test system: MCF7; assay: Percent growth of NCI cell line, breast: MCF-7 exposed for 48 hr at 10e-4 concentration; assay type: functional, Homo sapiens; summary of the method: as §1
[5] = test system: 786-0; assay: Percent growth of NCI cell line, renal: 786-0 exposed for 48 hr at 10e-6 concentration; assay type: functional, Homo sapiens; summary of the method: as §1
[6] = test system: DU-145; assay: Percent growth of NCI cell line, prostate: DU-145 exposed for 48 hr at 10e-6 concentration; assay type: functional, Homo sapiens; summary of the method: as §1
[7] = test system: DU-145; assay: Percent growth of NCI cell line, prostate: DU-145 exposed for 48 hr at 10e-4 concentration; assay type: functional, Homo sapiens; summary of the method: as §1
[8] = test system: MCF7; assay: Percent growth of NCI cell line, breast: MCF-7 exposed for 48 hr at 10e-6 concentration; assay type: functional, Homo sapiens; summary of the method: as §1
[9] = test system: OVCAR-4; assay: Percent growth of NCI cell line, ovarian: OVCAR-4 exposed for 48 hr at 10e-4 concentration; assay type: functional, Homo sapiens; summary of the method: as §1
[10] = test system: NCI-H460; assay: Percent growth of NCI cell line, lung-nsc: NCI-H460 exposed for 48 hr at 10e-4 concentration; assay type: functional, Homo sapiens; summary of the method: as §1
[11] = test system: HCT-15; assay: Percent growth of NCI cell line, colon: HCT-15 exposed for 48 hr at 10e-6 concentration; assay type: functional, Homo sapiens; summary of the method: as §1
[12] = test system: HCT-15; assay: Percent growth of NCI cell line, colon: HCT-15 exposed for 48 hr at 10e-4 concentration; assay type: functional, Homo sapiens; summary of the method: as §1
[13] = Percent growth of NCI cell line, leucemia K562 exposed for 48 hr at 10e-6 concentration; assay type: functional, Homo sapiens; summary of the method: as §1
[14] = test system: LOX IMVI; assay: Percent growth of NCI cell line, melanoma: LOX IMVI exposed for 48 hr at 10e-8 concentration; assay type: functional, Homo sapiens; summary of the method: as §1
[15] = test system: 786-0; assay: Percent growth of NCI cell line, renal: 786-0 exposed for 48 hr at 10e-8 concentration; assay type: functional, Homo sapiens; summary of the method: as §1
[16] = test system: LoVo; assay: Cytotoxicity activity on LoVo human adenocarcinoma cell line after 1 hr of drug exposure; assay type: functional, cell-based
Summary of the method: (§2)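 LoVo (sensitive) and LoVo/Dx (resistant) human colon adenocarcinoma cells seeded at 2.5 × 10^5 cells/mL medium; drug solutions added to culture. IC50 = drug concentration inhibiting cell growth by 50%, assays in triplicate.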

[17] = test system: OVCAR-4; assay: Percent growth of NCI cell line, ovarian: OVCAR-4 exposed for 48 hr at 10e-8 concentration; assay type: functional, Homo sapiens; summary of the method: as §1
[18] = test system: 786-0; assay: Percent growth of NCI cell line, renal: 786-0 exposed for 48 hr at 10e-4 concentration; assay type: functional, Homo sapiens; summary of the method: as §1
[19] = test system: LoVo; assay: Cytotoxicity activity on LoVo/Dx human adenocarcinoma cell line after 144 hr of drug exposure; assay type: functional, cell-based
Summary of the method: (§3)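 LoVo (sensitive) and LoVo/Dx (resistant) human colon adenocarcinoma cells seeded at 2.5 × 10^5 cells/mL medium; drug solutions added to culture.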

[20] = test system: LoVo; assay: Cytotoxicity activity on LoVo/Dx human adenocarcinoma cell line after 1 hr of drug exposure; assay type: functional, cell-based; summary of the method: as §2
[21] = test system: DU-145; assay: Percent growth of NCI cell line, prostate: DU-145 exposed for 48 hr at 10e-8 concentration; assay type: functional, Homo sapiens; summary of the method: as §1
[22] = test system: SNB-19; assay: Percent growth of NCI cell line, CNS: SNB-19 exposed for 48 hr at 10e-6 concentration; assay type: functional, Homo sapiens; summary of the method: as §1
[23] = test system: HCT-15; assay: Percent growth of NCI cell line, colon: HCT-15 exposed for 48 hr at 10e-8 concentration; assay type: functional, Homo sapiens; summary of the method: as §1
[24] = test system: MCF7; assay: Percent growth of NCI cell line, breast: MCF-7 exposed for 48 hr at 10e-8 concentration; assay type: functional, Homo sapiens; summary of the method: as §1
[25] = test system: LoVo; assay: Cytotoxicity activity on LoVo human adenocarcinoma cell line after 144 hr of drug exposure; assay type: functional, cell-based; summary of the method: as §3
[26] = test system: LOX IMVI; assay: Percent growth of NCI cell line, melanoma: LOX IMVI exposed for 48 hr at 10e-6 concentration; assay type: functional, Homo sapiens; summary of the method: as §1
[27] = test system: NCI-H460; assay: Percent growth of NCI cell line, lung-nsc: NCI-H460 exposed for 48 hr at 10e-8 concentration; assay type: functional, Homo sapiens; summary of the method: as §1
[28] = Percent growth of NCI cell line, leucemia K562 exposed for 48 hr at 10e-8 concentration; assay type: functional, Homo sapiens; summary of the method: as §1
[29] = test system: SNB-19; assay: Percent growth of NCI cell line, CNS: SNB-19 exposed for 48 hr at 10e-4 concentration; assay type: functional, Homo sapiens; summary of the method: as §1
[30] = test system: NCI-H460; assay: Percent growth of NCI cell line, lung-nsc: NCI-H460 exposed for 48 hr at 10e-6 concentration; assay type: functional, Homo sapiens; summary of the method: as §1
[31] = test system: SNB-19; assay: Percent growth of NCI cell line, CNS: SNB-19 exposed for 48 hr at 10e-8 concentration; assay type: functional, Homo sapiens; summary of the method: as §1
[32] = test system: LOX IMVI; assay: Percent growth of NCI cell line, melanoma: LOX IMVI exposed for 48 hr at 10e-4 concentration; assay type: functional, Homo sapiens; summary of the method: as §1
[33] = Percent growth of NCI cell line, leucemia K562 exposed for 48 hr at 10e-4 concentration; assay type: functional, Homo sapiens; summary of the method: as §1

SMILES | C50 [2] [µM] | IC50 [1] [nM] | Growth [3] [%] | Growth [4] [%] | Growth [5] [%] | Growth [6] [%] | Growth [7] [%] | Growth [8] [%] | Growth [9] [%] | Growth [10] [%] | Growth [11] [%] | Growth [12] [%] | Growth [13] [%] | Growth [15] [%] | IC50 [16] [nM] | Growth [17] [%] | Growth [18] [%] | IC50 [19] [nM] | IC50 [20] [nM] | Growth [21] [%] | also measured
COc1ccc2c(c1)c1nn(CCN3CCCCC3)c3ccc4c(=O)n(CCN(C)C)c(=O)n2c4c13 | 0.0099 | 0.04 | -84 | -12 | -41 | -51 | -91 | 4 | -89 | -57 | -34 | -61 | 12 | 20 |  | 15 | -67 |  |  | 39 | Growth [22]: 8%; Growth [23]: 24%; Growth [24]: 42%; Growth [27]: 22%; Growth [28]: 39%; Growth [29]: -54%; Growth [30]: -36%; Growth [31]: 55%; Growth [33]: -12%
CN(C)CCn1c(=O)c2ccc3c4c(nn3CCN3CCCC3)c3cc([N+](=O)[O-])ccc3n(c1=O)c24 | 0.048 | 1.4 |  |  |  |  |  |  |  |  |  |  |  |  |  |  |  |  |  |  | 
COc1cccc2c1C(=O)c1c(O)c3c(c(O)c1C2=O)C[C@@](O)(C(=O)CO)C[C@@H]3O[C@H]1C[C@H](N)[C@H](O)[C@H](C)O1 [DOXORUBICIN] |  |  |  |  |  |  |  |  |  |  |  |  |  |  | 860 |  |  | 2400 | 9700 |  | IC50 [25]: 24 nM
COc1ccc2c(c1)c1nn(CCN3CCCC3)c3ccc4c(=O)n(CCN(C)C)c(=O)n2c4c13 | 0.065 | 0.17 |  |  |  |  |  |  |  |  |  |  |  |  |  |  |  |  |  |  | 

Continued, in another order:

C50 [2] [µM] | SMILES | IC50 [1] [nM] | Growth [3] [%] | Growth [4] [%] | Growth [5] [%] | Growth [6] [%] | Growth [7] [%] | Growth [8] [%] | Growth [9] [%] | Growth [10] [%] | Growth [11] [%] | Growth [12] [%] | Growth [13] [%] | Growth [15] [%] | IC50 [16] [nM] | Growth [17] [%] | Growth [18] [%] | IC50 [19] [nM] | IC50 [20] [nM] | Growth [21] [%] | also measured
0.12 | CN(C)CCCn1c(=O)c2ccc3c4c(nn3CCN(C)C)c3ccccc3n(c1=O)c24 | 37 |  |  |  |  |  |  |  |  |  |  |  |  |  |  |  |  |  |  | 
0.0018 | CN(C)CCn1c(=O)c2ccc3c4c(nn3CCN(C)C)c3ccccc3n(c1=O)c24 | 37 | -36 | -95 | -42 | -16 | -37 | -41 | -56 | -79 | -29 | -85 | -27 | 27 | 290 | 51 | -90 | 3.9 | 79 | 60 | Growth [14]: 65%; Growth [22]: -3%; Growth [23]: 48%; Growth [24]: 63%; IC50 [25]: 12 nM; Growth [26]: -32%; Growth [27]: 30%; Growth [28]: 61%; Growth [29]: -41%; Growth [30]: -44%; Growth [31]: 66%; Growth [32]: -93%; Growth [33]: -67%
0.07 | CN(C)CCn1c(=O)c2ccc3c4c(nn3CCN(C)C)c3cc([N+](=O)[O-])ccc3n(c1=O)c24 | 0.98 | -55 | -93 | -25 | -16 | -94 | -12 | -96 | -94 | -4 | -89 | 6 | 36 | 520 | 57 | -99 | 13 | 190 | 82 | Growth [14]: 79%; Growth [22]: 2%; Growth [23]: 68%; Growth [24]: 81%; IC50 [25]: 16 nM; Growth [26]: 5%; Growth [27]: 47%; Growth [28]: 82%; Growth [29]: -93%; Growth [30]: -19%; Growth [31]: 75%; Growth [32]: -89%; Growth [33]: -38%
0.052 | COc1ccc2c(c1)c1nn(CCN(C)C)c3ccc4c(=O)n(CCN(C)C)c(=O)n2c4c13 | 11 | -73 | -89 | -26 | -11 | -77 | -27 | -82 | -95 | -31 | -80 | -14 | 28 | 290 | 40 | -96 | 1.8 | 140 | 54 | Growth [14]: 62%; Growth [22]: -15%; Growth [23]: 36%; Growth [24]: 49%; IC50 [25]: 13 nM; Growth [26]: -19%; Growth [27]: 9%; Growth [28]: 47%; Growth [29]: -62%; Growth [30]: -60%; Growth [31]: 62%; Growth [32]: -80%; Growth [33]: -81%
0.037 | COc1ccc2c(c1)c1nn(CCCN(C)C)c3ccc4c(=O)n(CCN(C)C)c(=O)n2c4c13 | 37 |  |  |  |  |  |  |  |  |  |  |  |  |  |  |  |  |  |  | 

Reference: ChEMBL document CHEMBL1135709, “2,6-Di(omega-aminoalkyl)-2,5,6,7-tetrahydropyrazolo[3,4,5-mn]pyrimido[5,6,1-de]acridine-5,7-diones: novel, potent, cytotoxic, and DNA-binding agents” (J Med Chem, 2002)
